Key:
[1] = biological target: Cannabinoid receptor 2 (Mus musculus) (UniProt P47936); test: Agonist activity at CB2R in LPS induced mouse BV2 cells assessed as IL-6 secretion at 10 uM preincubated for 30 mins followed by LPS stimulation for 4 hrs by ELISA (reference value: 764.7 +/-22.9%); format: cell-based; settings: BV-2, filed as agonist, time 270.0 min
Procedure, shortened: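 BV-2 murine microglia grown in high-glucose DMEM with 10% FBS. Treatments in FBS-free medium: test agonist 10 μM for 30 min, then LPS 5 μg/ml for 4 h; SR144528 10 μM given 15 min before agonist. DMSO ≤0.1% final. Medium spun 10 min at 1000×g; IL-1β, IL-6, IL-10 quantified by ELISA; three independent experiments in duplicate.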

Cannabinoid receptor 2 [2] = biological target: T1, Cannabinoid receptor 2 (Homo sapiens, UniProt P34972); test: Agonist activity at human CB2R expressed in CHO cell membranes after 90 mins by [35S]GTPgammaS assay; format: functional, Membrane
Procedure, shortened: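 In-house CHO membranes expressing hCB1 or hCB2 (10 µg) in 50 mM Tris-HCl, 3 mM MgCl2, 0.2 mM EDTA, 100 mM NaCl, 0.5% fatty-acid-free BSA, pH 7.4, with 10 μM GDP and 0.1 nM [35S]GTPγS. Incubated 90 min at 30 °C; antagonist pre-incubated 30 min. Nonspecific binding with 10 μM GTPγS; bound label by filtration and counting; ≥3 experiments in triplicate.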

Cannabinoid receptor 2 [3] = biological target: T1, Cannabinoid receptor 2; test: Competitive antagonist activity at human CB2R expressed in CHO cell membranes assessed as N-cycloheptyl-1,2-dihydro-5-bromo-1-(4-fluoro benzyl)-6-methyl-2-oxo-pyridine-3-carboxamide Emax at 1000 nM preincubated with compound for 30 mins followed by GTPgammaS addition and measured after 90 mins by [35S]GTPgammaS assay (reference value: 210%); format: functional; settings: Membrane, filed as antagonist, time 120.0 min
Procedure, shortened: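 hCB2 CHO membranes in GTPγS buffer (10 μM GDP, 0.1 nM [35S]GTPγS, pH 7.4) pre-incubated 30 min with antagonist at 300 nM or 1 µM, then agonist or inverse agonist concentration series, 90 min at 30 °C. EC50 and Emax reported with 95% CI; Schild analysis; controls CP55,940 100 nM and AM630 1 μM; ≥3 experiments in triplicate.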

T1 sequence (P34972 whole entry): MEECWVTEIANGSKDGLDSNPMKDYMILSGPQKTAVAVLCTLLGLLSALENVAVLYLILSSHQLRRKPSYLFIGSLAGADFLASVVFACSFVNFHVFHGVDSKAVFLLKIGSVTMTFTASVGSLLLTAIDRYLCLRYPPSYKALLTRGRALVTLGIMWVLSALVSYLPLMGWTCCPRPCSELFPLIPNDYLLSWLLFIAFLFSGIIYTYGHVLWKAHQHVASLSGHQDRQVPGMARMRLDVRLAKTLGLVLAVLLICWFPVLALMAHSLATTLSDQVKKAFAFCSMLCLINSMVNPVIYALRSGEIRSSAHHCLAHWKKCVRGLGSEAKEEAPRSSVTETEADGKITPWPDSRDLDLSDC
Chain of Cannabinoid receptor 2 (Mus musculus) (P47936 whole entry): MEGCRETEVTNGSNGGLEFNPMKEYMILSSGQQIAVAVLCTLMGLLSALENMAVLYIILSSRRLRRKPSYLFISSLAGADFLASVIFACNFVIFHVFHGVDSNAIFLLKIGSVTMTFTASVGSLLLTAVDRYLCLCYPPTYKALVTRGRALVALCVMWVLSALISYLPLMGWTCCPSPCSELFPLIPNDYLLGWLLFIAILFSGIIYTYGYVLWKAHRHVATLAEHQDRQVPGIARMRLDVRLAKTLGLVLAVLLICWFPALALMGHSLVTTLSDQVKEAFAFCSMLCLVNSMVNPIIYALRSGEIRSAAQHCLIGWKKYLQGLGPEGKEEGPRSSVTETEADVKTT

SMILES: Cc1c(Br)cc(C(=O)NC2CCCCCC2)c(=O)n1Cc1ccc(F)cc1
- Activity [1]: 27.8%
- EC50 (Cannabinoid receptor 2 [2]): 11.6 nM

SMILES: COc1ccc(-c2cc(C(=O)NC3CCCCCC3)c(=O)n(Cc3ccc(F)cc3)c2C)cc1
- Emax (Cannabinoid receptor 2 [3]): 208%
